Activity calls are given as the source filed them. No cut-off for these calls is given here.
Key:
BT-474 [1] = experiment: Induction of cell cycle arrest in human BT474 cells assessed as accumulation at G1 phase at 0.1 uM incubated for 12 hrs by propidium iodide staining based flow cytometry (reference value: 67%); format: functional
NCI-H460 = experiment: cells; details: Homo sapiens, NCI-H460, 72 h
Mus musculus [2] = experiment: Toxicity in human Calu3 cells xenografted BALB/cA mouse assessed as body weight loss at 200 mg/kg, po measured every other day for 21 days; format: organism-based, Calu-3; design: dose 200 mg/kg, route oral; details: in vivo, 504 h
Summary of the method: (§1)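 Female BALB/cA nude mice, 6–7 weeks old, implanted s.c. on the mid-right flank with 2×10^6 Calu-3 cells in 0.2 ml PBS. At 60–150 mm³ tumour volume, mice randomised into six per treatment group (twelve vehicle controls). Oral dosing in 0.5% CMC aqueous solution with 0.1% Tween-80. Body weight recorded every other day for 21 d.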

BT-474 [3] = experiment: Induction of cell cycle arrest in human BT474 cells assessed as accumulation at G2/M phase at 0.001 uM incubated for 12 hrs by propidium iodide staining based flow cytometry (reference value: 14%); format: functional
BT-474 [4] = experiment: Induction of cell cycle arrest in human BT474 cells assessed as accumulation at G1 phase at 1 uM incubated for 12 hrs by propidium iodide staining based flow cytometry (reference value: 67%); format: functional
BT-474 [5] = experiment: Induction of cell cycle arrest in human BT474 cells assessed as accumulation at G1 phase at 0.01 uM incubated for 12 hrs by propidium iodide staining based flow cytometry (reference value: 67%); format: functional
BT-474 [6] = experiment: Induction of cell cycle arrest in human BT474 cells assessed as accumulation at S phase at 1 uM incubated for 12 hrs by propidium iodide staining based flow cytometry (reference value: 19%); format: functional
[7] = molecular target: Mast/stem cell growth factor receptor Kit (Homo sapiens, UniProt P10721); experiment: Inhibition of c-KIT phosphorylation (unknown origin) expressed in human NCI-H526 cells at 0.001 to 1 uM incubated for 2 hrs by Western blot method
BT-474 [8] = experiment: Induction of apoptosis in human BT474 cells at 0.001 uM incubated for 12 hrs by propidium iodide staining based flow cytometry (reference value: 1%); format: functional
MDA-MB-453 = experiment: cells; details: Homo sapiens, MDA-MB-453, 72 h
Mus musculus [9] = experiment: Toxicity in human Calu3 cells xenografted BALB/cA mouse assessed as body weight loss at 100 mg/kg, po measured every other day for 21 days; format: organism-based, Calu-3; design: dose 100 mg/kg, route oral; details: in vivo, 504 h; summary of the method: as §1
[10] = molecular target: Platelet-derived growth factor receptor beta (Homo sapiens, UniProt P09619); experiment: Inhibition of PDGFRbeta phosphorylation (unknown origin) expressed in human U87MG cells at 0.001 to 1 uM incubated for 2 hrs by Western blot method; details: U-87MG ATCC
BT-474 [11] = experiment: Induction of cell cycle arrest in human BT474 cells assessed as accumulation at G1 phase at 0.001 uM incubated for 12 hrs by propidium iodide staining based flow cytometry (reference value: 67%); format: functional
BT-474 [12] = experiment: Induction of apoptosis in human BT474 cells at 0.1 uM incubated for 12 hrs by propidium iodide staining based flow cytometry (reference value: 1%); format: functional
BT-474 [13] = experiment: Induction of cell cycle arrest in human BT474 cells assessed as accumulation at G2/M phase at 0.1 uM incubated for 12 hrs by propidium iodide staining based flow cytometry (reference value: 14%); format: functional
[14] = Antitumor activity against human Calu3 cells xenografted in BALB/cA mouse assessed as tumor growth inhibition at 200 mg/kg, po; format: functional; details: Calu-3, read-out: TGI
Summary of the method: (§2)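 Female BALB/cA nude mice, 6–7 weeks old, implanted s.c. on midright side with 2×10^6 Calu-3 cells in 0.2 ml PBS. Grouped at 60–150 mm³ tumour volume (6 per treated group, 12 vehicle). Oral dosing in 0.5% CMC with 0.1% Tween-80. Caliper volume = L×W²×0.5; inhibition = (1 − T/C)×100% on relative tumour volume; weight tracked for 21 d.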

cells [15] = details: Homo sapiens, Calu-3, 72 h
BT-474 [16] = experiment: Induction of cell cycle arrest in human BT474 cells assessed as accumulation at G1 phase at 10 uM incubated for 12 hrs by propidium iodide staining based flow cytometry (reference value: 67%); format: functional
BT-474 [17] = experiment: Induction of cell cycle arrest in human BT474 cells assessed as accumulation at G2/M phase at 1 uM incubated for 12 hrs by propidium iodide staining based flow cytometry (reference value: 14%); format: functional
BT-474 [18] = experiment: Induction of cell cycle arrest in human BT474 cells assessed as accumulation at S phase at 10 uM incubated for 12 hrs by propidium iodide staining based flow cytometry (reference value: 19%); format: functional
BT-474 [19] = experiment: Induction of cell cycle arrest in human BT474 cells assessed as accumulation at G2/M phase at 10 uM incubated for 12 hrs by propidium iodide staining based flow cytometry (reference value: 14%); format: functional
[20] = molecular target: T1, Receptor tyrosine-protein kinase erbB-2 (Homo sapiens, UniProt P04626); details: BT-474, 0.001 to 10 uM
BT-474 [21] = experiment: Induction of cell cycle arrest in human BT474 cells assessed as accumulation at G2/M phase at 0.01 uM incubated for 12 hrs by propidium iodide staining based flow cytometry (reference value: 14%); format: functional
BT-474 [22] = experiment: Induction of apoptosis in human BT474 cells at 1 uM incubated for 12 hrs by propidium iodide staining based flow cytometry (reference value: 1%); format: functional
BT-474 [23] = experiment: Induction of apoptosis in human BT474 cells at 0.01 uM incubated for 12 hrs by propidium iodide staining based flow cytometry (reference value: 1%); format: functional
MRC5 = experiment: cells; details: Homo sapiens, MRC5, 72 h
MCF7 = experiment: Cytotoxicity against human MCF7 cells assessed as inhibition of cell growth after 72 hrs by sulforhodamine B assay; format: functional, cell-based; details: MCF7, 72 h
Summary of the method: (§3)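 Cells grown in RPMI-1640 with 5% FBS and plated at 5.0×10^4/ml. Next day exposed to 0.5–5000 ng/ml for 3 days. Survival read by sulforhodamine B staining. IC50 taken from growth curves; mean of at least three determinations.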

[24] = molecular target: T1, Receptor tyrosine-protein kinase erbB-2; details: BT-474, 0.001 to 10 uM; remark: listed apart in the source
BT-474 [25] = experiment: Induction of cell cycle arrest in human BT474 cells assessed as accumulation at S phase at 0.001 uM incubated for 12 hrs by propidium iodide staining based flow cytometry (reference value: 19%); format: functional
[26] = molecular target: T1, Receptor tyrosine-protein kinase erbB-2; details: BT-474, 0.001 to 10 uM; remark: listed apart in the source
MDA-MB-231 = experiment: cells; details: Homo sapiens, MDA-MB-231, 72 h
BT-474 [27] = experiment: Cytotoxicity against human BT474 cells assessed as inhibition of cell growth after 72 hrs by sulforhodamine B assay; format: functional, cell-based; details: BT-474, 72 h; summary of the method: as §3
cells [28] = details: Homo sapiens, SK-OV-3, 72 h
A-431 = experiment: Cytotoxicity against human A431 cells assessed as inhibition of cell growth after 72 hrs by sulforhodamine B assay; format: functional, cell-based; details: A-431, 72 h; summary of the method: as §3
BT-474 [29] = experiment: Induction of cell cycle arrest in human BT474 cells assessed as accumulation at S phase at 0.1 uM incubated for 12 hrs by propidium iodide staining based flow cytometry (reference value: 19%); format: functional
BT-474 [30] = experiment: Induction of cell cycle arrest in human BT474 cells assessed as accumulation at S phase at 0.01 uM incubated for 12 hrs by propidium iodide staining based flow cytometry (reference value: 19%); format: functional
[31] = molecular target: Vascular endothelial growth factor receptor 2 (Homo sapiens, UniProt P35968); experiment: Inhibition of KDR phosphorylation (unknown origin) expressed in human HUVEC at 0.001 to 1 uM incubated for 2 hrs by Western blot method
[32] = Cytotoxicity against human SKBR3 cells assessed as inhibition of cell growth after 72 hrs by sulforhodamine B assay; format: functional, cell-based; details: SK-BR-3, 72 h; summary of the method: as §3
BT-474 [33] = experiment: Induction of apoptosis in human BT474 cells at 10 uM incubated for 12 hrs by propidium iodide staining based flow cytometry (reference value: 1%); format: functional
[34] = Antitumor activity against human Calu3 cells xenografted in BALB/cA mouse assessed as tumor growth inhibition at 100 mg/kg, po; format: functional; details: Calu-3, read-out: TGI; summary of the method: as §2

T1 sequence (P04626 whole entry): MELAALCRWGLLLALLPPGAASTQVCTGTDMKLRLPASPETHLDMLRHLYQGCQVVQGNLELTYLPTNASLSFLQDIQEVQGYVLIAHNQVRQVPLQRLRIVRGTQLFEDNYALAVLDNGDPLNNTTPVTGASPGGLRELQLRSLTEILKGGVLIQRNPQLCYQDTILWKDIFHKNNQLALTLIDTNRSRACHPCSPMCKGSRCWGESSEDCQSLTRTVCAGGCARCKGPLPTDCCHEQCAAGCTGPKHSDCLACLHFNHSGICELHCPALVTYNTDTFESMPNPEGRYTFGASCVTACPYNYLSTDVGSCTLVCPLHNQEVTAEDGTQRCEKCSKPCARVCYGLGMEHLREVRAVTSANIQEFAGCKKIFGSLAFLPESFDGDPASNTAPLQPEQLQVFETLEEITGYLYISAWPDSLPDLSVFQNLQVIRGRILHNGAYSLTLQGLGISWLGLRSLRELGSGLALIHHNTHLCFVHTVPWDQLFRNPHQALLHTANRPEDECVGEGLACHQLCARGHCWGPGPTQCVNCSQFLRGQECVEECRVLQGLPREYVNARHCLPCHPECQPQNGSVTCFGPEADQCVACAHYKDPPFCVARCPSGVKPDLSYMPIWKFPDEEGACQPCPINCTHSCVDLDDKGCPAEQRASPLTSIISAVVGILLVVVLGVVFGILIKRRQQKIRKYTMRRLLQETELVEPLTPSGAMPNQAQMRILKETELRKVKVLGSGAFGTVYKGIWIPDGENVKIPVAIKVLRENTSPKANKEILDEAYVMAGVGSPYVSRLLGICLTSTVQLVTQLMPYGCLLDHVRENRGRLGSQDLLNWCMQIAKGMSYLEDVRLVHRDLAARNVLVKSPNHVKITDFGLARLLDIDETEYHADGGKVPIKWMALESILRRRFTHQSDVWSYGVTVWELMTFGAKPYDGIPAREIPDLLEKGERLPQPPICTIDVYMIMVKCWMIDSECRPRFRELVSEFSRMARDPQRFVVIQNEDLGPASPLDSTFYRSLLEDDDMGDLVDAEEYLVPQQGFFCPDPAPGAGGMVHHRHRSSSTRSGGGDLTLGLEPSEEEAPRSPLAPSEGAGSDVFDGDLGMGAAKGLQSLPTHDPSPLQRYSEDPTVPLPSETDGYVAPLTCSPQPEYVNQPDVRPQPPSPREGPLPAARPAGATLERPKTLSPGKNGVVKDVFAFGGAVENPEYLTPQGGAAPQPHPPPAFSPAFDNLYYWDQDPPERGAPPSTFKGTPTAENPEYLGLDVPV
Platelet-derived growth factor receptor beta, sequence (P09619 whole entry): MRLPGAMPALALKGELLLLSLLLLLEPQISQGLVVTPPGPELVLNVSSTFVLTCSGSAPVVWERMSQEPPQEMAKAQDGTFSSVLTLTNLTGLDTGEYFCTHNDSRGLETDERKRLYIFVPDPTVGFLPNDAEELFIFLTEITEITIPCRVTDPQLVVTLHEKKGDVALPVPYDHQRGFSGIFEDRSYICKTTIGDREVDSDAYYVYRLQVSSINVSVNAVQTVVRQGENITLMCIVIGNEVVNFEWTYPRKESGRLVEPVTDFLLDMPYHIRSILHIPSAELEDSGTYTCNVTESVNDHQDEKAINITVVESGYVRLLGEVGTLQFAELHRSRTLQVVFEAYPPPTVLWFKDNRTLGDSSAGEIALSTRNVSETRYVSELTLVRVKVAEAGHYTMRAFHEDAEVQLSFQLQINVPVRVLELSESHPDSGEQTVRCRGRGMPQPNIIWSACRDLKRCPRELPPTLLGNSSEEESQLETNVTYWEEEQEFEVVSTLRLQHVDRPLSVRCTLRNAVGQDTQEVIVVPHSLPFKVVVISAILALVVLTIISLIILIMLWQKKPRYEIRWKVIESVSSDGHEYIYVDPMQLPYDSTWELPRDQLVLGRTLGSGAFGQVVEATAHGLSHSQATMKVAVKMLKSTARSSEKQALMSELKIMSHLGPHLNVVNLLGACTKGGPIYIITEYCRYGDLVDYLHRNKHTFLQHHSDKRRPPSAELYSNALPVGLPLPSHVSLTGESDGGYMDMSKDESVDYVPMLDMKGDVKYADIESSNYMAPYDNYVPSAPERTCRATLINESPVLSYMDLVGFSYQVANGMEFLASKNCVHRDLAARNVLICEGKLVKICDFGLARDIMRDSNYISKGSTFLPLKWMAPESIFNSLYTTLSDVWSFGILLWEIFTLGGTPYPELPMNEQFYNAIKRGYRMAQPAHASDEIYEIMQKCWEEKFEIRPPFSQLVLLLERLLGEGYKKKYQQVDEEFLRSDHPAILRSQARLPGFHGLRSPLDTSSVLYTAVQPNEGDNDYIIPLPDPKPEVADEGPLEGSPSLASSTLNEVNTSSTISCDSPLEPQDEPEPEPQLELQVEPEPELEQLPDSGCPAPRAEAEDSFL
Vascular endothelial growth factor receptor 2, sequence (P35968 whole entry): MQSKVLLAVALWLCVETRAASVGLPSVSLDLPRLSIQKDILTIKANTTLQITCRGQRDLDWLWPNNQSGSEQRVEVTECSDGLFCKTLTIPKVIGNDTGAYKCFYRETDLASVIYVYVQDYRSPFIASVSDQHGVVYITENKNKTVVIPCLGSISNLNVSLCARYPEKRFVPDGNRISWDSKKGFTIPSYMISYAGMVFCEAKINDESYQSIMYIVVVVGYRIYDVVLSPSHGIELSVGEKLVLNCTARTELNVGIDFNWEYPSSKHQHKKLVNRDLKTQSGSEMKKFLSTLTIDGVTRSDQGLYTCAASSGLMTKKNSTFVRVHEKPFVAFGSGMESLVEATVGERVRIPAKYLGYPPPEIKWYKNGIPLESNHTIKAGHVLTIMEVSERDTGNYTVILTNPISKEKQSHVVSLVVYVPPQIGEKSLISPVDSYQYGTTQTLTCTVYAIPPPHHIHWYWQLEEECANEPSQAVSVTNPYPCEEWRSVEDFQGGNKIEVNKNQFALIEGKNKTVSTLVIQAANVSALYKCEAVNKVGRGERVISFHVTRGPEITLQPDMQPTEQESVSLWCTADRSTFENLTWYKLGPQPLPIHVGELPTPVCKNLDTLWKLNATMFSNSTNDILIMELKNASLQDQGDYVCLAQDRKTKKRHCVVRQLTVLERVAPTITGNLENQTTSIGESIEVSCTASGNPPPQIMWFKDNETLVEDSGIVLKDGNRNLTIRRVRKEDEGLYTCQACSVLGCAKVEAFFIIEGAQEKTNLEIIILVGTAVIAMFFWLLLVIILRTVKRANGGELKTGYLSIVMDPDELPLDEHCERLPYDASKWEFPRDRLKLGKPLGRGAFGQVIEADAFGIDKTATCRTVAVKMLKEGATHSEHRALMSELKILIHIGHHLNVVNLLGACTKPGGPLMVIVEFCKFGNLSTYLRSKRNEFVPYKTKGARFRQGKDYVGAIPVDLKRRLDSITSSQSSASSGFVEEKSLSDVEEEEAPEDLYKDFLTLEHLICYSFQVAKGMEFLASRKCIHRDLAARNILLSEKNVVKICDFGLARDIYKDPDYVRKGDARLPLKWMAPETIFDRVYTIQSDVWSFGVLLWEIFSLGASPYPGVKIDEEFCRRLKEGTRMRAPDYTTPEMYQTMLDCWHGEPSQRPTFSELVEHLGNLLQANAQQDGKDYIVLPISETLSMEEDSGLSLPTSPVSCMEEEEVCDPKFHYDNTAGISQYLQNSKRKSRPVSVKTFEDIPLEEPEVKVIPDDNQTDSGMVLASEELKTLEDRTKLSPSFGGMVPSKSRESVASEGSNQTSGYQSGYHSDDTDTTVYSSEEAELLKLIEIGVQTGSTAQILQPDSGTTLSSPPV
Mast/stem cell growth factor receptor Kit, sequence (P10721 whole entry): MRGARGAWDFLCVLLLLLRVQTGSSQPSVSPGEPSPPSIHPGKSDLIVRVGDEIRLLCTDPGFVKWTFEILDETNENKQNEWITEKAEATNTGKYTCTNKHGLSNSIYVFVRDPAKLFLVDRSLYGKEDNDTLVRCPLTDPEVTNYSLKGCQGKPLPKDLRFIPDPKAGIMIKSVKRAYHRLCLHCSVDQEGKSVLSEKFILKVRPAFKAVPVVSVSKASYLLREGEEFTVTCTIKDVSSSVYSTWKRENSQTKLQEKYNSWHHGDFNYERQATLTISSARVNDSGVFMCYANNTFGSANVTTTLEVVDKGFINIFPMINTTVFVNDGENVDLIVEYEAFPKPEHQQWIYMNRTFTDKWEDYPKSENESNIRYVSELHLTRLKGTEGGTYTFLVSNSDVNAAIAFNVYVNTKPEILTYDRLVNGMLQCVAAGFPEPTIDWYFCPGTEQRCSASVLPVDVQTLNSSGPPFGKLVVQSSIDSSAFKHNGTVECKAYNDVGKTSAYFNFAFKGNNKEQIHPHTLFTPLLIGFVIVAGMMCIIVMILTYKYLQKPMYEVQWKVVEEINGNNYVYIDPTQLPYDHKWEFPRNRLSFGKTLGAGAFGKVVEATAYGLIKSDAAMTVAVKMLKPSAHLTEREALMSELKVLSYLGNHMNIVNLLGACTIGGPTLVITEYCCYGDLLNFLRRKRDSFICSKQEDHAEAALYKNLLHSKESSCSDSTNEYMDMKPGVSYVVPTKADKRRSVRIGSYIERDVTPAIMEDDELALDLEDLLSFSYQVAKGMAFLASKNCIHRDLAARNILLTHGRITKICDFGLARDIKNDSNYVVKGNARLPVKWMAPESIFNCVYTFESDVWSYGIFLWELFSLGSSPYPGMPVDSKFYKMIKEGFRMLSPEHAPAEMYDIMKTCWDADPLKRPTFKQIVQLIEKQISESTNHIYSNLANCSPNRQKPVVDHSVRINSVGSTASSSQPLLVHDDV

- IC50 (NCI-H460): > 100000 nM
- inhibition [7]: inactive
- IC50 (MDA-MB-453): 190 nM
- inhibition [10]: inactive
- IC50 (cells [15]): 230 nM
- inhibition [20]: Active
- inhibition [24]: Active
- inhibition [26]: Active
- IC50 (MDA-MB-231): > 100000 nM
- IC50 (cells [28]): 590 nM
- inhibition [31]: inactive
Compound: CS(=O)(=O)CCNCc1ccc(-c2ccc3ncnc(Nc4ccc(OCc5cccc(F)c5)c(Cl)c4)c3c2)o1 [LAPATINIB]
- Activity (BT-474 [1]): 84%
- Activity (Mus musculus [2]): Non-toxic
- Activity (BT-474 [3]): 14%
- Activity (BT-474 [4]): 84%
- Activity (BT-474 [5]): 82%
- Activity (BT-474 [6]): 6%
- Activity (BT-474 [8]): 1%
- Activity (Mus musculus [9]): Non-toxic
- Activity (BT-474 [11]): 71%
- Activity (BT-474 [12]): 4%
- Activity (BT-474 [13]): 10%
- inhibition in vivo at 200 mg/kg [14]: 70%
- Activity (BT-474 [16]): 81%
- Activity (BT-474 [17]): 10%
- Activity (BT-474 [18]): 8%
- Activity (BT-474 [19]): 11%
- Activity (BT-474 [21]): 11%
- Activity (BT-474 [22]): 6%
- Activity (BT-474 [23]): 1%
- IC50 (MRC5): > 100000 nM
- IC50 (MCF7): 8470 nM
- Activity (BT-474 [25]): 15%
- IC50 (BT-474 [27]): 63.9 nM
- IC50 (A-431): 643 nM
- Activity (BT-474 [29]): 6%
- Activity (BT-474 [30]): 7%
- IC50 [32]: 30.1 nM
- Activity (BT-474 [33]): 13%
- inhibition in vivo at 100 mg/kg [34]: 56%

Reference: ChEMBL document CHEMBL3352165 (Eur J Med Chem, 2014)
